Experimental data: ChEMBL document CHEMBL6177937, “Design, synthesis, and biological evaluation of novel thiazole derivatives as PI3K/mTOR dual inhibitors” (RSC Med Chem, 2024)

Assays:
HL-60 [1] = assay: Growth inhibition of human HL-60 cells measured after 48 hrs by SRB assay; type: functional; settings: for CC50: read-out: LC50 (the source's name)
In short: (§1)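 NCI 60-line format with five concentrations (10-fold or ½-log serial dilutions) from DMSO stocks in medium with 50 μg/mL gentamicin. Cells preincubated 24 h, then exposed 48 h at 37°C, 5% CO2. Time-zero plates TCA-fixed. SRB absorbance read at 515 nm. GI50 taken from [(Ti−Tz)/(C−Tz)]×100 = 50. Out-of-range values are expressed as > or < the highest or lowest concentration tested.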

K562 = assay: Growth inhibition of human K562 cells measured after 48 hrs by SRB assay; type: functional; in short: as §1
RPMI-8226 = assay: Growth inhibition of human RPMI-8226 cells measured after 48 hrs by SRB assay; type: functional
In short: (§2)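 NCI 60-line SRB screen: cells seeded […], grown 24 h at 37°C, 5% CO2, then exposed 48 h to five concentrations (10-fold or ½-log dilutions from DMSO stock). Adherent cells fixed with cold TCA (final 10%), suspension cells with 80% TCA (final 16%); SRB stained, read at 515 nm. GI50 from time-zero, control and treated absorbances.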

A549 = assay: Growth inhibition of human A549 cells measured after 48 hrs by SRB assay; type: functional; in short: as §1
HOP-92 = assay: Growth inhibition of human HOP-92 cells measured after 48 hrs by SRB assay; type: functional; in short: as §1
NCI-H460 = assay: Growth inhibition of human NCI-H460 cells measured after 48 hrs by SRB assay; type: functional; in short: as §1
COLO 205 = assay: Growth inhibition of human COLO 205 cells measured after 48 hrs by SRB assay; type: functional; in short: as §1
HCT-116 = assay: Growth inhibition of human HCT-116 cells measured after 48 hrs by SRB assay; type: functional; in short: as §1
HCT-15 = assay: Growth inhibition of human HCT-15 cells measured after 48 hrs by SRB assay; type: functional; in short: as §1
HT-29 = assay: Growth inhibition of human HT-29 cells measured after 48 hrs by SRB assay; type: functional; in short: as §1
KM12 = assay: Growth inhibition of human KM12 cells measured after 48 hrs by SRB assay; type: functional; in short: as §1
SW-620 = assay: Growth inhibition of human SW620 cells measured after 48 hrs by SRB assay; type: functional; in short: as §2
SF-268 = assay: Growth inhibition of human SF-268 cells measured after 48 hrs by SRB assay; type: functional; in short: as §2
SF-539 = assay: Growth inhibition of human SF-539 cells measured after 48 hrs by SRB assay; type: functional; in short: as §2
SNB-19 = assay: Growth inhibition of human SNB-19 cells measured after 48 hrs by SRB assay; type: functional; in short: as §2
SNB-75 = assay: Growth inhibition of human SNB-75 cells measured after 48 hrs by SRB assay; type: functional; in short: as §2
LOX IMVI = assay: Growth inhibition of human LOX IMVI cells measured after 48 hrs by SRB assay; type: functional; settings: for CC50: read-out: LC50 (the source's name); in short: as §1
M14 = assay: Growth inhibition of human M14 cells measured after 48 hrs by SRB assay; type: functional; in short: as §1
MDA-MB-435 = assay: Growth inhibition of human MDA-MB-435 cells measured after 48 hrs by SRB assay; type: functional; in short: as §1
SK-MEL-2 = assay: Growth inhibition of human SK-MEL-2 cells measured after 48 hrs by SRB assay; type: functional; in short: as §2
UACC-257 = assay: Growth inhibition of human UACC-257 cells measured after 48 hrs by SRB assay; type: functional; settings: for CC50: read-out: LC50 (the source's name); in short: as §2
UACC-62 = assay: Growth inhibition of human UACC-62 cells measured after 48 hrs by SRB assay; type: functional; in short: as §2
OVCAR-4 = assay: Growth inhibition of human OVCAR-4 cells measured after 48 hrs by SRB assay; type: functional; in short: as §1
OVCAR-8 = assay: Growth inhibition of human OVCAR-8 cells measured after 48 hrs by SRB assay; type: functional; in short: as §1
NCI/ADR-RES = assay: Growth inhibition of human NCI/ADR-RES cells measured after 48 hrs by SRB assay; type: functional; in short: as §1
A498 = assay: Growth inhibition of human A498 cells measured after 48 hrs by SRB assay; type: functional; in short: as §1
RXF 393 = assay: Growth inhibition of human RXF 393 cells measured after 48 hrs by SRB assay; type: functional; in short: as §2
UO-31 = assay: Growth inhibition of human UO-31 cells measured after 48 hrs by SRB assay; type: functional; settings: for CC50: read-out: LC50 (the source's name); in short: as §2
PC-3 = assay: Growth inhibition of human PC-3 cells measured after 48 hrs by SRB assay; type: functional; in short: as §2
MCF7 = assay: Growth inhibition of human MCF7 cells measured after 48 hrs by SRB assay; type: functional; in short: as §1
MDA-MB-468 = assay: Growth inhibition of human MDA-MB-468 cells measured after 48 hrs by SRB assay; type: functional; in short: as §1
[2] = Cytotoxicity against human PCS-800-017 cells assessed as reduction in cell viability measured after 24 hrs by MTT assay; type: toxicity, cell-based
In short: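 MTT viability with 24 h incubation in 96-well plates. Five semi-log concentrations from 0.01 to 100 μM. Formazan absorbance read at 570 nm, with 690 nm background subtracted. Run in triplicate. IC50 obtained by sigmoidal dose-response fitting. Cells are leukemia HL-60(TB) and normal lymphocytes (PCS-800-017).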

[3] = Selectivity index, ratio of IC50 for human PCS-800-017 cells to IC50 for human HL-60 cells; type: toxicity; settings: PCS-800-017 cells and HL-60 cells, read-out: Ratio IC50
HL-60 [4] = assay: Induction of apoptosis in human HL-60 cells assessed as increase in total apoptotic cells measured after 24 hrs by Annexin-V/propidium iodide staining based flow cytometry relative to control; type: functional
HL-60 [5] = assay: Induction of apoptosis in human HL-60 cells assessed as necrotic cells measured after 24 hrs by Annexin-V/propidium iodide staining based flow cytometry (reference value: 0.61%); type: functional

CCOc1cc(/C=N/Nc2nc(-c3cccc([N+](=O)[O-])c3)cs2)ccc1O
GI50 (HL-60 [1]): 2.32 µM
TGI (HL-60 [1]): 7.84 µM
CC50 (HL-60 [1]): > 100 µM
GI50 (K562): 3.05 µM
TGI (K562): 34.3 µM
GI50 (RPMI-8226): 3.03 µM
TGI (RPMI-8226): > 100 µM
GI50 (A549): 3.45 µM
TGI (A549): 14.1 µM
GI50 (HOP-92): 3.2 µM
TGI (HOP-92): 30.9 µM
GI50 (NCI-H460): 2.4 µM
TGI (NCI-H460): 5.81 µM
GI50 (COLO 205): 16.4 µM
TGI (COLO 205): 38.7 µM
GI50 (HCT-116): 2.34 µM
TGI (HCT-116): 5.83 µM
GI50 (HCT-15): 2.86 µM
TGI (HCT-15): 11.8 µM
GI50 (HT-29): 33.7 µM
TGI (HT-29): > 100 µM
GI50 (KM12): 1.94 µM
TGI (KM12): 3.63 µM
GI50 (SW-620): 3.53 µM
TGI (SW-620): 11.6 µM
GI50 (SF-268): 3.45 µM
TGI (SF-268): 27.4 µM
GI50 (SF-539): 1.78 µM
TGI (SF-539): 4.15 µM
GI50 (SNB-19): 3.35 µM
TGI (SNB-19): 20.8 µM
GI50 (SNB-75): 2.72 µM
TGI (SNB-75): 13.1 µM
GI50 (LOX IMVI): 1.73 µM
TGI (LOX IMVI): 3.59 µM
CC50 (LOX IMVI): 7.46 µM
GI50 (M14): 1.85 µM
TGI (M14): 3.89 µM
GI50 (MDA-MB-435): 2.7 µM
TGI (MDA-MB-435): 9.14 µM
GI50 (SK-MEL-2): 2.48 µM
TGI (SK-MEL-2): 6.75 µM
GI50 (UACC-257): 1.71 µM
TGI (UACC-257): 3.23 µM
CC50 (UACC-257): 6.08 µM
GI50 (UACC-62): 2.39 µM
TGI (UACC-62): 6.56 µM
GI50 (OVCAR-4): 2.41 µM
TGI (OVCAR-4): 8.05 µM
GI50 (OVCAR-8): 2.84 µM
TGI (OVCAR-8): 9.63 µM
GI50 (NCI/ADR-RES): 2.72 µM
TGI (NCI/ADR-RES): 8.59 µM
GI50 (A498): 20.2 µM
TGI (A498): 44.8 µM
GI50 (RXF 393): 1.89 µM
TGI (RXF 393): 4.82 µM
GI50 (UO-31): 2.29 µM
TGI (UO-31): 8.85 µM
CC50 (UO-31): > 100 µM
GI50 (PC-3): 2.54 µM
TGI (PC-3): 11.4 µM
GI50 (MCF7): 2.86 µM
TGI (MCF7): 10.9 µM
GI50 (MDA-MB-468): 2.17 µM
TGI (MDA-MB-468): 4.61 µM
IC50 at 24 h [2]: 28.6 µM
selectivity ratio [3]: 12.3
fold change (FC) (HL-60 [4]): 23.07
Activity (HL-60 [5]): 4.93%

O=[N+]([O-])c1cc(/C=N/Nc2nc(-c3ccc(Cl)cc3)cs2)ccc1Cl
GI50 (HL-60 [1]): 2.29 µM
TGI (HL-60 [1]): 7.43 µM
CC50 (HL-60 [1]): > 100 µM
GI50 (K562): 5.86 µM
TGI (K562): 66.4 µM
GI50 (RPMI-8226): 2.31 µM
TGI (RPMI-8226): 6.29 µM
GI50 (A549): 78.4 µM
TGI (A549): > 100 µM
GI50 (HOP-92): 2.59 µM
TGI (HOP-92): 10.8 µM
GI50 (NCI-H460): 13.6 µM
TGI (NCI-H460): 26.5 µM
GI50 (COLO 205): 15.4 µM
TGI (COLO 205): 29.7 µM
GI50 (HCT-116): 16.3 µM
TGI (HCT-116): 36.6 µM
GI50 (HCT-15): 13.1 µM
TGI (HCT-15): 42.1 µM
GI50 (HT-29): 3.6 µM
TGI (HT-29): 15.4 µM
GI50 (KM12): 1.88 µM
TGI (KM12): 3.58 µM
GI50 (SW-620): 18.3 µM
TGI (SW-620): 43.1 µM
GI50 (SF-268): 8.44 µM
TGI (SF-268): 31.8 µM
GI50 (SF-539): 16.3 µM
TGI (SF-539): 31.1 µM
GI50 (SNB-19): 10.5 µM
TGI (SNB-19): 24.2 µM
GI50 (SNB-75): 14.8 µM
TGI (SNB-75): 40.1 µM
GI50 (LOX IMVI): 3.91 µM
TGI (LOX IMVI): > 100 µM
CC50 (LOX IMVI): > 100 µM
GI50 (M14): 17 µM
TGI (M14): 45.6 µM
GI50 (MDA-MB-435): 23.2 µM
TGI (MDA-MB-435): 98.3 µM
GI50 (SK-MEL-2): 24 µM
TGI (SK-MEL-2): 81.5 µM
GI50 (UACC-257): 7.52 µM
TGI (UACC-257): 22 µM
CC50 (UACC-257): 51.6 µM
GI50 (UACC-62): 11.1 µM
TGI (UACC-62): 26 µM
GI50 (OVCAR-4): 8.25 µM
TGI (OVCAR-4): 35.9 µM
GI50 (OVCAR-8): 14.9 µM
TGI (OVCAR-8): 54.1 µM
GI50 (NCI/ADR-RES): 16.8 µM
TGI (NCI/ADR-RES): 41.5 µM
GI50 (A498): 14.8 µM
TGI (A498): 39.6 µM
GI50 (RXF 393): 11.9 µM
TGI (RXF 393): 30.6 µM
GI50 (UO-31): 8.46 µM
TGI (UO-31): 20.7 µM
CC50 (UO-31): 45.5 µM
GI50 (PC-3): 1.91 µM
TGI (PC-3): 4.46 µM
GI50 (MCF7): 1.79 µM
TGI (MCF7): 3.81 µM
GI50 (MDA-MB-468): 1.54 µM
TGI (MDA-MB-468): 3.01 µM
IC50 at 24 h [2]: 22.7 µM
selectivity ratio [3]: 9.9
fold change (FC) (HL-60 [4]): 19.9
Activity (HL-60 [5]): 3.64%
